Residue numbers refer to the chain shown, from its start. “And” between values parts separate entries of the source, which are not always exact repeats. Identical values can stand only once. Like-named read-outs stand apart in the source and are kept apart here.
Legend:
Experiment in all cases: Whole-cell voltage clamp, Zn^2+ modulation of GAQ gating
Assay type in all cases: cell-based
[1] = biological target: T1, human Hv1 D185H-H193A (Homo sapiens, UniProt Q96D96, D185H/H193A)
T1 sequence (Q96D96 1-273 D185H/H193A): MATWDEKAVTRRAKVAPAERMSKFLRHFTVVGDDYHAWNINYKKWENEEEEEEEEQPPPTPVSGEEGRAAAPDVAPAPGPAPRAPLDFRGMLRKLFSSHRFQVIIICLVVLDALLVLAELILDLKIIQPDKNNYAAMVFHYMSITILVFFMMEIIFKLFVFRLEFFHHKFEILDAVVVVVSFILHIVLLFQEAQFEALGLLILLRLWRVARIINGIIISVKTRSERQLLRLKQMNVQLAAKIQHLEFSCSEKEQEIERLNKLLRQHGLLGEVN
Procedure, shortened: (§1)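 Whole-cell patch clamp at ~21°C. Pipette and bath (mM): ~80 TMA-MeSO3, 100 Bis-Tris, 8 HCl, pH 6.5, 310–320 mOsm. ZnCl2 was diluted into bath solution and applied by gravity superfusion, at least 2 min per change. Test step voltage was set per construct from its V0.5. G_STEP = end-of-step current/(V−V_REV). Effect = 1 − G_Zn/G_control, fitted to the Hill equation. IC50 and nH are means ± SEM from separate cells. ΔpIC50 was tested by unpaired t test, P<0.05.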

[2] = biological target: T2, human Hv1 D123H-H140A (Homo sapiens, UniProt Q96D96, D123H/H140A)
T2 sequence (Q96D96 1-273 D123H/H140A): T1 sequence (Q96D96 1-273 D185H/H193A) with D123H, H140A, H185D, A193H
Procedure, shortened: as §1

[3] = biological target: T3, human Hv1 E119H-H140A-H193A (Homo sapiens, UniProt Q96D96, E119H/H140A/H193A)
T3 sequence (Q96D96 1-273 E119H/H140A/H193A): T1 sequence (Q96D96 1-273 D185H/H193A) with E119H, H140A, H185D
Procedure, shortened: as §1

[4] = biological target: T4, human Hv1 E119A-H193A (Homo sapiens, UniProt Q96D96, E119A/H193A)
T4 sequence (Q96D96 1-273 E119A/H193A): T1 sequence (Q96D96 1-273 D185H/H193A) with E119A, H185D
Procedure, shortened: as §1

[5] = biological target: T5, human Hv1 D185H (D^3.61H) (Homo sapiens, UniProt Q96D96, D185H)
T5 sequence (Q96D96 1-273 D185H): T1 sequence (Q96D96 1-273 D185H/H193A) with A193H
Procedure, shortened: as §1

[6] = biological target: T6, human Hv1 D112N (D^1.51N) (Homo sapiens, UniProt Q96D96, D112N)
T6 sequence (Q96D96 1-273 D112N): T1 sequence (Q96D96 1-273 D185H/H193A) with D112N, H185D, A193H
Procedure, shortened: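 Zn2+ effect was read from tail current, not end-of-step current. Whole-cell recording at ~21°C with pH 6.5 pipette and bath solutions (mM: ~80 TMA-MeSO3, 100 Bis-Tris, 8 HCl). ZnCl2 was diluted in bath solution and gravity-superfused, at least 2 min per change. Concentration–response was fitted to the Hill equation, with IC50 values from separate cells. ΔpIC50 was compared by unpaired Student's t test, P<0.05.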

[7] = VSTEP 80 mV, calculated as log (IC50)
[8] = read-out: IC50, fit of the mean data to a Hill function, Fig. 4D
[9] = read-out: Mean IC50 @ VSTEP, VSTEP 80 mV, pH 6.5, mean of fits in separate cells
[10] = read-out: IC50, fit of the mean data to a Hill function, Fig. 4A

## [Cl-].[Cl-].[Zn+2] [Zn^2+, ZnCl2]
[1]; D185H-H193A vs D185H
  Mean ΔpIC50 = (pIC50_1 - pIC50_2): −0.84
[1]; D185H-H193A vs H193A
  Mean ΔpIC50 = (pIC50_1 - pIC50_2): 0.52
[1]; Fig. 4D
  nH, fit of the mean data to a Hill function: 0.6
[1]; VSTEP 80 mV
  Hill value: 0.60
[1]; [7]
  pIC50: −4.54
[1]; [8]
  IC50: 26.7 µM
[1]; [9]
  IC50: 37.9 µM
[2]; D123H-H140A vs H140A
  Mean ΔpIC50 = (pIC50_1 - pIC50_2): 0.36
[2]; Fig. 4B
  nH, fit of the mean data to a Hill function: 0.5
[2]; VSTEP 80 mV
  Hill value: 0.58
[2]; [7]
  pIC50: −4.78
[2]; read-out: IC50, fit of the mean data to a Hill function, Fig. 4B
  IC50: 20.5 µM
[2]; [9]
  IC50: 18 µM
[3]; E119H-H140A-H193A vs H140A-H193A, positive = increase in Zn^2+ potency
  Mean ΔpIC50 = (pIC50_1 - pIC50_2): 2.4 and 2.39
[3]; Fig. 4A
  nH, fit of the mean data to a Hill function: 0.7
[3]; VSTEP 60 mV
  Hill value: 0.84
[3]; VSTEP 60 mV, calculated as log (IC50)
  pIC50: 5.15
[3]; from H140A-H193A to E119H-H140A-H193A
  change of Zn^2+ IC50: 2.4 fold
[3]; [10]
  IC50: 7.6 µM
[3]; read-out: Mean IC50 @ VSTEP, VSTEP 60 mV, pH 6.5, mean of fits in separate cells
  IC50: 7.3 µM
[4]; E119A-H193A vs E119A
  Mean ΔpIC50 = (pIC50_1 - pIC50_2): −1.60
[4]; E119A-H193A vs H193A
  Mean ΔpIC50 = (pIC50_1 - pIC50_2): −0.5
[4]; Fig. 4A
  nH, fit of the mean data to a Hill function: 0.8
[4]; VSTEP 100 mV
  Hill value: 0.78
[4]; VSTEP 100 mV, calculated as log (IC50)
  pIC50: −3.56
[4]; [10]
  IC50: 274 µM
[5]; Fig. 4D
  nH, fit of the mean data to a Hill function: 0.6
[5]; VSTEP 120 mV
  Hill value: 0.77
[5]; VSTEP 120 mV, calculated as log (IC50)
  pIC50: 5.38
[5]; [8]
  IC50: 6.5 µM
[6]; D112N vs WT
  Mean ΔpIC50 = (pIC50_1 - pIC50_2): −0.03
[6]; VSTEP 140 mV, determined from tail current
  Hill value: 0.76
[6]; VSTEP 140 mV, determined from tail current, calculated as log (IC50)
  pIC50: 5.03
[6]; read-out: Mean IC50 @ VSTEP, VSTEP 140 mV, pH 6.5, determined from tail current
  IC50: 9.5 µM

From publication PMC5987874 (The Journal of General Physiology, 2018)
